Results on six molecules are retold here after ChEMBL document CHEMBL1152561, “Evaluation of delocalized lipophilic cationic dyes as delivery vehicles for photosensitizers to mitochondria” (Bioorg Med Chem, 2009).

For series [1], the system named is R3230AC. Nature of the series: Cytotoxicity against rat R3230AC cells up to 20 uM for 24 hrs in dark. The series is classed as functional, cell-based.
The subject of series [2] is R3230AC. Put plainly: Stability in rat R3230AC cell lysate at 10 uM after 24 hrs. The class given is ADME, cell-based. A digest of the protocol: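 Cells seeded at 2.0–3.0 × 10^4 per well were grown 24 h, then exposed to dye in complete medium for 24 h. After two 0.9% NaCl rinses, cells were lysed in DMSO. Fluorescence (excitation 550 nm, emission 555–750 nm) was compared with dye in DMSO, including the ratio of the 580 and 650 nm peaks.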

Series [3] in a line: n-Octanol-phosphate buffer partition coefficient, log D at pH 7.4 by shake-flask method. The series is classed as physicochemical. A digest of the protocol: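 Dye was added to saturation in equal volumes (2 mL) of n-octanol and pH 7.4 phosphate buffer. The mixture was sonicated 30 min and left to settle 4 h. Each layer was diluted in dichloromethane and absorbance measured. Log D7.4 was taken from the ratio of absorbances between the two layers.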

Series [4] deals with R3230AC. Nature of the series: Phototoxicity in rat R3230AC cells irradiated with halogen lamp pretreated 24 hrs before irradiation by MTT assay. The class given is functional, cell-based. The settings on record: light or radiation study. A digest of the protocol: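 Cells were seeded at 1.0–1.5 × 10^4 per well, grown 24 h, then given 1–20 µM dye in complete medium for 24 h. After two saline rinses, cells in clear medium were irradiated with halogen broadband light (400–850 nm, water-filtered) at 3 mW cm−2 for 1 h while orbiting. They were refed and grown 24 h more. Viability was read by MTT as a percentage of light-exposed dye-free controls.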

The subject of series [5] is R3230AC. Put plainly: Cellular uptake in rat R3230AC cells measured per cell at 10 uM after 24 hrs. The series is classed as ADME, cell-based. An outline of the steps: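 R3230AC cells were grown in α-MEM with 10% bovine growth serum at 37 °C and 5% CO2. Dyes were diluted from 2 mM DMSO stocks. Intracellular dye content was measured by fluorescence at dye-appropriate excitation and emission wavelengths and converted using a fluorescence calibration curve.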

Molecules are shown by their SMILES. Calls of active or inactive are those of the source. The calls are words filed in the database; no cut-off is given here.

Broadly, the logD is lipophilicity at a set pH, counting ionised and neutral species. For orientation: IC50 means the point on the concentration scale where inhibition reaches its midpoint. Consider `CCN(CC)c1ccc2c(-c3ccccc3C(=O)OCCCOc3ccc(-c4c5nc(c(-c6ccccc6)c6ccc([nH]6)c(-c6ccccc6)c6nc(c(-c7ccccc7)c7ccc4[nH]7)C=C6)C=C5)cc3)c3ccc(=[N+](CC)CC)cc-3oc2c1.[I-]`, for which the result in the series on R3230AC [1] was inactive. Moreover, the Stability result with R3230AC [2] was “Stable”. The logD in series [3] is 3.53. The half-maximal inhibitory concentration (IC50) in the series with R3230AC [4] was found to be 3.95 µM.
In the case of `CCN(CC)c1ccc2c(-c3ccccc3C(C)=O)c3ccc(=[N+](CC)CC)cc-3oc2c1`, the outcome in the series on R3230AC [1] was inactive.
Take `CN(C)c1ccc2cc3ccc(N(C)C)cc3[n+](CCCOc3ccc(-c4c5nc(c(-c6ccccc6)c6ccc([nH]6)c(-c6ccccc6)c6nc(c(-c7ccccc7)c7ccc4[nH]7)C=C6)C=C5)cc3)c2c1.[I-]`: the Activity in the series with R3230AC [5] is listed as 68.2 fmol. In series [3], the logD stood at 0.79. Further, the IC50 in the series with R3230AC [4] stood at 3.28 µM.
In series [3], `CN(C)c1ccc2cc3ccc(N(C)C)cc3nc2c1` had a logD of -0.99. Also, the IC50 in the series on R3230AC [4] is 2.29 µM.
For `CCN(CC)c1ccc2c(-c3ccccc3C(=O)O)c3ccc(=[N+](CC)CC)cc-3oc2c1` [RHODAMINE B], the logD in series [3] was found to be 2.2.
In the case of `Oc1ccc(-c2c3nc(c(-c4ccccc4)c4ccc([nH]4)c(-c4ccccc4)c4nc(c(-c5ccccc5)c5ccc2[nH]5)C=C4)C=C3)cc1`, the Activity in the series on R3230AC [5] was 5.6 fmol. The outcome in the series on R3230AC [1] was inactive. Besides, the logD in series [3] was determined as 2.3.
